Test results: ChEMBL document CHEMBL3734720, “Synthesis of thiophene-thiosemicarbazone derivatives and evaluation of their in vitro and in vivo antitumor activities” (Eur J Med Chem, 2015)

What was measured:
786-0 [1] = assay: Cell cycle arrest in human 786-0 cells assessed as accumulation at Sub G1 phase at 25 uM after 24 hrs by propidium iodide based flow cytometric analysis (reference value: 3.0 +/- 0.7%); assay type: functional
[2] = Antitumor activity against mouse EAT implanted in Balb/C mouse assessed as change in paw volume at 30 mg/kg, po administered on day 3 post tumor inoculation measured on day 6 by plethysmometer analysis (reference value: 86.1 +/- 5.7%); assay type: functional
786-0 [3] = assay: Cell cycle arrest in human 786-0 cells assessed as accumulation at S phase at 25 uM after 24 hrs by propidium iodide based flow cytometric analysis (reference value: 14.6 +/- 1.3%); assay type: functional
[4] = Antiproliferative activity against human UACC62 cells assessed as growth inhibition after 48 hrs by SRB assay; assay type: functional; conditions: UACC-62, 48 h
How it was run: (§1)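 Cells exposed 48 h at 37 °C, 5% CO2 to 0.25, 2.5, 25 and 250 µg/mL in DMSO/RPMI (final DMSO 0.1%); doxorubicin standard at 0.025–25 µg/mL. Plates fixed with 50% TCA before (T0) and after treatment; protein content read by sulforhodamine B at 540 nm. GI50 (µM) from nonlinear regression of concentration–response curves; triplicate.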

[5] = Antitumor activity against mouse EAT implanted in Balb/C mouse assessed as change in paw volume at 300 mg/kg, po administered on day 3 post tumor inoculation measured on day 12 by plethysmometer analysis (reference value: 125.5 +/- 7.5%); assay type: functional
[6] = Antitumor activity against mouse EAT implanted in Balb/C mouse assessed as change in paw volume at 100 mg/kg, po administered on day 3 post tumor inoculation measured on day 9 by plethysmometer analysis (reference value: 95.5 +/- 5.2%); assay type: functional
[7] = Acute toxicity in Balb/C mouse assessed as survival rate at 400 mg/kg, po; assay type: organism-based; conditions: in vivo
How it was run: (§2)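 Fixed dose procedure following OECD guideline; Balb/C mice (20-35 g) fasted 16 h, groups of 5 given single oral doses stepwise at 600, 400 and 200 mgKg-1; survival and clinical signs of pain, suffering and impending death recorded per OECD guidance.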

Mus musculus = assay: Acute toxicity in Balb/C mouse assessed as adhesion of organs at 600 mg/kg, po; assay type: organism-based; conditions: in vivo; how it was run: as §2
[8] = Antitumor activity against mouse EAT implanted in Balb/C mouse assessed as change in paw volume at 100 mg/kg, po administered on day 3 post tumor inoculation measured on day 12 by plethysmometer analysis (reference value: 125.5 +/- 7.5%); assay type: functional
MCF7 = assay: Antiproliferative activity against human MCF7 cells assessed as growth inhibition after 48 hrs by SRB assay; assay type: functional; conditions: MCF7, 48 h; how it was run: as §1

Structure (SMILES): S=C(N/N=C/c1cccs1)Nc1ccc(Br)cc1
- Activity (786-0 [1]): 5.4%
- Activity [2]: 60.6%
- Activity (786-0 [3]): 13.9%
- GI50 [4]: 71.1 µM
- Activity [5]: 64%
- Activity [6]: 73.7%
- survival [7]: 100%
- Activity (Mus musculus): Toxic
- Activity [8]: 75.8%
- GI50 (MCF7): < 0.74 µM
